Source: ChEMBL document CHEMBL3297735, “Optimization of troglitazone derivatives as potent anti-proliferative agents: towards more active and less toxic compounds” (Eur J Med Chem, 2014)

Tests used:
[1] = Toxicity in BALBc/AnNHsd mouse assessed as mortality at 34 mg/kg, iv relative to control; format: organism-based; parameters: dose 34 mg/kg, route intravenous; details: in vivo
HCT-116 = experiment: Cytotoxicity against human HCT116 cells assessed as cell viability at 10 uM after 72 hrs by MTS assay in presence of 10% fetal calf serum relative to control; format: functional; details: HCT-116, 72 h, read-out: Activity
MCF7 [2] = experiment: Cytotoxicity against human MCF7 cells assessed as cell viability at 10 uM after 72 hrs by MTS assay in presence of 10% fetal calf serum relative to control; format: functional; details: MCF7, 72 h, read-out: Activity
Method in brief: (§1)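 Cells were grown in RPMI with L-glutamine, 10% FCS, penicillin/streptomycin and fungizone at 37 °C under 5% CO2. Wells were seeded with 1900 cells for MCF-7 or 1300 cells for MDA-MB-231. After 24 h, compound was added from a 10 mM DMSO stock (final DMSO 1%) for 72 h, with DMSO-only controls. Viable cells were read by MTS at 490 nm and expressed as % of untreated. Mean ± SEM, N = 3.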

MDA-MB-231 [3] = experiment: Cytotoxicity against human MDA-MB-231 cells assessed as cell viability at 10 uM after 72 hrs by MTS assay in presence of 10% fetal calf serum relative to control; format: functional; details: MDA-MB-231, 72 h, read-out: Activity; method in brief: as §1
[4] = Cytotoxicity against human MDA435 cells assessed as cell viability at 10 uM after 72 hrs by MTS assay in presence of 10% fetal calf serum relative to control; format: functional; details: MDA-MB-435, 72 h, read-out: Activity
[5] = Cytotoxicity against human MiaPaCa cells assessed as cell viability at 10 uM after 72 hrs by MTS assay in presence of 10% fetal calf serum relative to control; format: functional; details: MIA PaCa-2, 72 h, read-out: Activity
HepG2 = experiment: Cytotoxicity against human HepG2 cells assessed as cell viability at 10 uM after 72 hrs by MTS assay in presence of 10% fetal calf serum relative to control; format: functional; details: HepG2, 72 h, read-out: Activity
PC-3 = experiment: Cytotoxicity against human PC3 cells assessed as cell viability at 10 uM after 72 hrs by MTS assay in presence of 10% fetal calf serum relative to control; format: functional; details: PC-3, 72 h, read-out: Activity
LNCaP = experiment: Cytotoxicity against human LNCAP cells assessed as cell viability at 10 uM after 72 hrs by MTS assay in presence of 10% fetal calf serum relative to control; format: functional; details: read-out: Activity
[6] = Cytotoxicity against human hepatocytes assessed as cell viability at 100 uM after 90 mins by MTT assay relative to control; format: cell-based, Hepatocyte; details: read-out: Activity
Method in brief: (§2)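 Cryopreserved human hepatocytes were plated at 0.1 × 10⁶ cells/well and exposed to compound for 90 min. MTT was then added for 30 min at 37 °C, plates were centrifuged, and formazan was dissolved in DMSO. Absorbance was read at 595 nm. Surviving cells are expressed as % of non-treated cells ± SEM.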

[7] = Cytotoxicity against human hepatocytes assessed as cell viability at 200 uM after 90 mins by MTT assay relative to control; format: cell-based, Hepatocyte; details: read-out: Activity; method in brief: as §2
[8] = Acute toxicity in iv dosed BALBc/AnNHsd mouse; format: organism-based; details: in vivo
Method in brief: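 Acute toxicity run in female BALBc/AnNHsd mice given the compounds by intravenous injection. The read-out was the maximum tolerated dose (MTD). Compounds were dissolved in a mixture of solvents, and the top dose was capped by solubility in that mixture.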

Mus musculus [9] = experiment: Toxicity in BALBc/AnNHsd mouse assessed as mortality at 65.5 mg/kg, iv; format: organism-based; parameters: dose 65.5 mg/kg, route intravenous; details: in vivo
Mus musculus [10] = experiment: Toxicity in BALBc/AnNHsd mouse assessed as behavioral changes at 65.5 mg/kg, iv; format: organism-based; parameters: dose 65.5 mg/kg, route intravenous; details: in vivo
Mus musculus [11] = experiment: Toxicity in BALBc/AnNHsd mouse assessed as change in body weight at 65.5 mg/kg, iv measured on day 1 (reference value: 17.67 +/- 0.33 g); format: organism-based; parameters: dose 65.5 mg/kg, route intravenous; details: in vivo
Method in brief: (§3)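 Acute toxicity was assessed in female BALBc/AnNHsd mice after intravenous injection of compound in a solvent mixture, to estimate the maximum tolerated dose.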

Mus musculus [12] = experiment: Toxicity in BALBc/AnNHsd mouse assessed as change in body weight at 65.5 mg/kg, iv measured on day 2 (reference value: 19 +/- 1 g); format: organism-based; parameters: dose 65.5 mg/kg, route intravenous; details: in vivo; method in brief: as §3
Mus musculus [13] = experiment: Toxicity in BALBc/AnNHsd mouse assessed as change in body weight at 65.5 mg/kg, iv measured on day 15 (reference value: 18.33 +/- 0.33 g); format: organism-based; parameters: dose 65.5 mg/kg, route intravenous; details: in vivo; method in brief: as §3
Mus musculus [14] = experiment: Toxicity in BALBc/AnNHsd mouse assessed as change in organ morphology at 65.5 mg/kg, iv; format: organism-based; parameters: dose 65.5 mg/kg, route intravenous; details: in vivo
MCF7 [15] = experiment: Cytotoxicity against human MCF7 cells after 24 hrs by CellTiterGlo assay in presence of 1% fetal calf serum; format: functional, cell-based; details: MCF7, 24 h
Method in brief: (§4)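 MCF-7 was maintained in phenol red DMEM and MDA-MB-231 in L-15. Cells were seeded in 6-well plates at 8.10⁴ cells/well in medium with 10% FCS and 2 mM L-glutamine. Medium was then switched to 1% FCS with 2 mM L-glutamine for treatment, with 0.1% DMSO controls. Cells were washed, trypsinized and counted with CellTiter-Glo luminescence. Each treatment was run in triplicate, and IC50 was taken as the concentration halving viable cells.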

MDA-MB-231 [16] = experiment: Cytotoxicity against human MDA-MB-231 cells after 24 hrs by CellTiterGlo assay in presence of 1% fetal calf serum; format: functional, cell-based; details: MDA-MB-231, 24 h; method in brief: as §4
Mus musculus [17] = experiment: Toxicity in BALBc/AnNHsd mouse assessed as mortality at 64.6 mg/kg, iv; format: organism-based; parameters: dose 64.6 mg/kg, route intravenous; details: in vivo
Mus musculus [18] = experiment: Toxicity in BALBc/AnNHsd mouse assessed as behavioral changes at 34 mg/kg, iv; format: organism-based; parameters: dose 34 mg/kg, route intravenous; details: in vivo; method in brief: as §3
Mus musculus [19] = experiment: Toxicity in BALBc/AnNHsd mouse assessed as change in body weight at 34 mg/kg, iv measured between day 1 and day 15 (reference value: 18 +/- 1 g); format: organism-based; parameters: dose 34 mg/kg, route intravenous; details: in vivo; method in brief: as §3
Mus musculus [20] = experiment: Toxicity in BALBc/AnNHsd mouse assessed as change in organ morphology at 34 mg/kg, iv; format: organism-based; parameters: dose 34 mg/kg, route intravenous; details: in vivo; method in brief: as §3

Structure (SMILES)	viability at 10 µM (HCT-116) [%]	viability at 10 µM (MCF7 [2]) [%]	viability at 10 µM (MDA-MB-231 [3]) [%]	viability at 10 µM [4] [%]	viability at 10 µM [5] [%]	viability at 10 µM (HepG2) [%]	viability at 10 µM (PC-3) [%]	viability at 10 µM (LNCaP) [%]	viability at 1.5 h, 100 µM [6] [%]	viability at 1.5 h, 200 µM [7] [%]	MTD [8] [mg/kg]	IC50 (MCF7 [15]) [µM]	IC50 (MDA-MB-231 [16]) [µM]	also measured
Cc1c(C)c2c(c(C)c1O)CCC(C)(COc1ccc(/C=C3\SC(=O)NC3=O)cc1)O2 (stereo not drawn)	88	84	69.3	73.1	95	82.3	83.1	85.4	62.8	43.1	34			mortality [1]: > 50%
Cc1c(C)c2c(c(C)c1CCCCCCN)CCC(C)(COc1ccc(/C=C3\SC(=O)N(C)C3=O)cc1)O2.O=C(O)C(F)(F)F (racemic)	0	0	0	0	0	0	7.7	11.6	82.6	82.7	65.5	6.1	6.7	Activity (Mus musculus [9]): Non-toxic; Activity (Mus musculus [10]): Non-toxic; Activity (Mus musculus [11]): 17.67 g; Activity (Mus musculus [12]): 19 g; Activity (Mus musculus [13]): 18.5 g; Activity (Mus musculus [14]): Non-toxic
Cc1c(C)c2c(c(C)c1CCCCCCN)CCC(C)(COc1ccc(/C=C3\SC(=O)NC3=O)cc1)O2.O=C(O)C(F)(F)F (racemic)	6.9	2.7	7.6	35.2	5.9	12.9	60.1	46.8	83.2	79.9	34	3.6	1.5	Activity (Mus musculus [17]): Toxic; Activity (Mus musculus [18]): Non-toxic; Activity (Mus musculus [19]): 21.5 g; Activity (Mus musculus [20]): Non-toxic
